Laboratory results from ChEMBL document CHEMBL4699548, “Ultrasound assisted synthesis of tetrazole based pyrazolines and isoxazolines as potent anticancer agents via inhibition of tubulin polymerization” (Bioorg Med Chem Lett, 2020).
Calls of active or inactive are those of the source. No cut-off for these calls is given here.

Key:
HepG2 = assay: Cytotoxicity against human HepG2 cells assessed as reduction in cell viability by MTT assay; format: functional, cell-based
MCF7 = assay: Cytotoxicity against human MCF7 cells assessed as reduction in cell viability by MTT assay; format: functional, cell-based
A549 = assay: Cytotoxicity against human A549 cells assessed as reduction in cell viability by MTT assay; format: functional, cell-based
Tubulin = assay: Inhibition of tubulin polymerization in human A549 cells assessed as decrease in polymerized fraction of tubulin content after 48 hrs by western blot analysis; format: cell-based
Outline: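 A549 cells exposed to test agents at 1 μM for 48 h. Soluble and polymerized tubulin fractions were collected separately and tubulin levels in each were detected by western blot.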

Tubulin (Homo sapiens) [1] = biological target: T1, Tubulin (Homo sapiens) (UniProt P68371+Q9H4B7+P0DPH7+P68366+Q13509+Q71U36+P04350+Q3ZCM7+P07437+P68363+Q9BQE3+Q6PEY2+Q13885+Q9BVA1+Q9BUF5); assay: Inhibition of tubulin polymerization in human A549 cells assessed as decrease in polymerized fraction of tubulin content at 1 uM after 48 hrs by Western blot analysis relative to control; format: cell-based
Outline: (§1)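 A549 cells exposed to test agents at 1 μM for 48 h. Combretastatin A-4 (1 μM) run in parallel as positive control and DMSO as negative control. Soluble and polymerized tubulin fractions were collected separately and tubulin levels in each were detected by western blot.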

Tubulin (Homo sapiens) [2] = biological target: T1, Tubulin (Homo sapiens); assay: Inhibition of tubulin polymerization in human A549 cells assessed as increase in soluble fraction of tubulin at 1 uM measured after 48 hrs by western blot analysis; format: cell-based; outline: as §1

| IC50 (Tubulin) [µM] | inhibition (Tubulin (Homo sapiens) [1]) [%] | inhibition (Tubulin (Homo sapiens) [2]) | SMILES | IC50 (HepG2) [µM] | IC50 (MCF7) [µM] | IC50 (A549) [µM] |
| --- | --- | --- | --- | --- | --- | --- |
|  |  |  | COc1cc(C2=NOC(c3ccc(O)cc3)C2)ccc1OCc1nnn[nH]1 (configuration not stated) | 6.25 | 25 | 3.12 |
|  |  |  | COc1cc(C2=NNC(c3cccc(O)c3)C2)ccc1OCc1nnn[nH]1 (configuration not stated) | 2.88 | 2.16 | 2.24 |
|  |  |  | COc1ccc(C2CC(c3ccc(OCc4nnn[nH]4)c(OC)c3)=NO2)cc1 (configuration not stated) | 12.5 | 12.5 | 6.25 |
|  |  |  | COc1cc(C2=NOC(c3ccc(F)cc3)C2)ccc1OCc1nnn[nH]1 (configuration not stated) | 3.12 | 3.12 | 3.12 |
|  |  |  | COc1cc(C2=NOC(c3ccc(C)cc3)C2)ccc1OCc1nnn[nH]1 (configuration not stated) | 6.25 | 12.5 | 0.78 |
|  |  |  | COc1ccc(C2CC(c3ccc(OCc4nnn[nH]4)c(OC)c3)=NN2)cc1OC (configuration not stated) | 3.06 | 2.94 | 2.82 |
|  |  |  | COc1ccc(C2CC(c3ccc(OCc4nnn[nH]4)c(OC)c3)=NO2)cc1OC (configuration not stated) | 3.12 | 25 | 12.5 |
| 2.16 | 65.4 | Active | COc1cc(C2=NNC(c3ccc(F)cc3)C2)ccc1OCc1nnn[nH]1 (configuration not stated) | 0.85 | 0.92 | 0.94 |
|  |  |  | COc1ccc(/C=C\c2cc(OC)c(OC)c(OC)c2)cc1O [COMBRETASTATIN A4] | 0.009 | 0.04 | 0.05 |
|  |  |  | COc1cc(C2=NNC(c3ccc(C)cc3)C2)ccc1OCc1nnn[nH]1 (configuration not stated) | 1.08 | 1.76 | 0.99 |
|  |  |  | COc1cc(C2=NOC(c3ccccc3)C2)ccc1OCc1nnn[nH]1 (configuration not stated) | 6.25 | 12.5 | 6.25 |
|  |  |  | COc1cc(C2=NOC(c3ccc(Cl)cc3)C2)ccc1OCc1nnn[nH]1 (configuration not stated) | 12.5 | 6.25 | 6.25 |
| 2.94 | 62.6 | Active | COc1cc(C2=NNC(c3ccc(Cl)cc3)C2)ccc1OCc1nnn[nH]1 (configuration not stated) | 0.96 | 1.04 | 1.11 |
|  |  |  | COc1cc(C2=NNC(c3ccc(O)cc3)C2)ccc1OCc1nnn[nH]1 (configuration not stated) | 2.02 | 1.94 | 1.16 |
|  |  |  | COc1cc(C2=NNC(c3ccccc3)C2)ccc1OCc1nnn[nH]1 (configuration not stated) | 3.15 | 3.16 | 2.98 |
|  |  |  | COc1cc(C2=NOC(c3cccc(O)c3)C2)ccc1OCc1nnn[nH]1 (configuration not stated) | 1.56 | 6.25 | 25 |
|  |  |  | COc1ccc(C2CC(c3ccc(OCc4nnn[nH]4)c(OC)c3)=NN2)cc1 (configuration not stated) | 2.98 | 3.1 | 3.12 |
